Test [1] addresses Cannabinoid receptor 1 (Homo sapiens, UniProt P21554). As to the kind of experiment: Displacement of [3H]CP55940 from human CB1 receptor expressed in HEK293 cells after 1 hr by liquid scintillation spectrophotometry. The test is classed as cell-based. In a few lines:
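Membranes (50 µg) from HEK-293 cells stably expressing human CB1, cultured in DMEM/10% FBS. Incubated with 0.5 nM [3H]CP55,940 and test compound at 1 nM–10 µM in buffer with BSA (5 mg/mL), 1 h at 30 °C. Nonspecific binding defined with excess unlabelled CP55,940. Filtered through GF/B, then scintillation counting.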
For orientation: In a radioligand displacement assay an active substance lowers the binding of a labelled ligand.

Test [2] concerns Mus musculus. As to the kind of experiment: Induction of catalepsy in iv dosed Harlan ICR mouse at 40 mins measured for 5 mins by ring immobility test. In kind it is functional.
Test [3] has as its system Mus musculus. As to the kind of experiment: Antinociceptive activity in iv dosed Harlan ICR mouse assessed as latency to heat-induced tail flicking at 20 mins. In kind it is functional. In a few lines: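 Male ICR mice, 18–25 g, n = 6 per dose. Multiple doses iv by tail vein in emulphor–ethanol–saline 1:1:18. Tail-flick latency at 20 min, 10 s cutoff, expressed as %MPE.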

Test [4] deals with Mus musculus. As to the kind of experiment: Hypothermic activity in iv dosed Harlan ICR mouse assessed as change in rectal temperature at 30 mins. In kind it is functional. The note with it: 0.5 h.
The test system of test [5] is Mus musculus. Briefly: Locomotor activity in iv dosed Harlan ICR mouse from 5 to 15 mins by spontaneous locomotor activity test. In kind it is functional.
The species entered for test [6] is Homo sapiens. Briefly: Selectivity ratio of Ki for human CB1 receptor to Ki for human CB2 receptor.
Test [7] deals with Cannabinoid receptor 2 (Homo sapiens, UniProt P34972). As to the kind of experiment: Displacement of [3H]CP55940 from human CB2 receptor expressed in CHO cells after 1 hr by liquid scintillation spectrophotometry. The test is classed as cell-based. The essentials:
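Membranes (50 µg) from CHO cells stably expressing human CB2, cultured in DMEM/10% fetal calf serum. Incubated with 0.5 nM [3H]CP55,940 and test compound at 1 nM–10 µM with BSA (5 mg/mL), 1 h at 30 °C. Nonspecific binding defined with excess unlabelled CP55,940. GF/B filtration, then scintillation counting.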

Test [8] concerns Mus musculus. Briefly: Antinociceptive activity in Harlan ICR mouse assessed as latency to heat-induced tail flicking at 77 umol/kg, iv at 20 mins relative to control. The test is classed as functional.
Test [9] concerns Mus musculus. Briefly: Induction of catalepsy in Harlan ICR mouse at 77 umol/kg, iv at 40 mins measured for 5 mins by ring immobility test. In kind it is functional. The essentials: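 Male ICR mice given a single iv probe dose in emulphor–ethanol–saline 1:1:18. At 40 min placed on a 5.5 cm ring raised 16 cm and observed for 5 min by blinded raters. Up to 5 escapes allowed; mice escaping before 2.5 min excluded. Immobility index = time motionless / 300 s × 100.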

The subject of test [10] is Mus musculus. Briefly: Locomotor activity in Harlan ICR mouse assessed as inhibition of activity level at 77 umol/kg, iv from 5 to 15 mins by spontaneous locomotor activity test relative to vehicle treated control. In kind it is functional. In a few lines: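 Male ICR mice, n = 6 per dose, single probe dose iv in emulphor–ethanol–saline 1:1:18. Photocell beam interruptions recorded over 10 min, at 5–15 min after dosing. Result given as % inhibition relative to the vehicle group.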

The subject of test [11] is Mus musculus. As to the kind of experiment: Hypothermic activity in Harlan ICR mouse assessed as change in rectal temperature at 77 umol/kg, iv at 30 mins. In kind it is functional. In a few lines:
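Male ICR mice, n = 6 per dose. Single probe dose iv in emulphor–ethanol–saline 1:1:18. Rectal temperature taken with a thermistor probe at 25 mm depth before dosing and at 30 min. Result given as change from pre-injection value (°C).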

Chain of Cannabinoid receptor 2 (P34972 whole entry): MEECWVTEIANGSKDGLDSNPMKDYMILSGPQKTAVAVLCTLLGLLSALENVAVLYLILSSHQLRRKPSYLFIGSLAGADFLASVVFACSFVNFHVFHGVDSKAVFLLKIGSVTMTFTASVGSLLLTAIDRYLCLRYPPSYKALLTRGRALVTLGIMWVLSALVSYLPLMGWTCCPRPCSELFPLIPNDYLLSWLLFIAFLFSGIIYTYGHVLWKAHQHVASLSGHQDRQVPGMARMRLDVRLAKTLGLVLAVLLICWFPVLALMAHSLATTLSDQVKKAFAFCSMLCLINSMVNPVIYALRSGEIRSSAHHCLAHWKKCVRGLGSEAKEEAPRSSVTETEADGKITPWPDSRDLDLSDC
Chain of Cannabinoid receptor 1 (P21554 whole entry): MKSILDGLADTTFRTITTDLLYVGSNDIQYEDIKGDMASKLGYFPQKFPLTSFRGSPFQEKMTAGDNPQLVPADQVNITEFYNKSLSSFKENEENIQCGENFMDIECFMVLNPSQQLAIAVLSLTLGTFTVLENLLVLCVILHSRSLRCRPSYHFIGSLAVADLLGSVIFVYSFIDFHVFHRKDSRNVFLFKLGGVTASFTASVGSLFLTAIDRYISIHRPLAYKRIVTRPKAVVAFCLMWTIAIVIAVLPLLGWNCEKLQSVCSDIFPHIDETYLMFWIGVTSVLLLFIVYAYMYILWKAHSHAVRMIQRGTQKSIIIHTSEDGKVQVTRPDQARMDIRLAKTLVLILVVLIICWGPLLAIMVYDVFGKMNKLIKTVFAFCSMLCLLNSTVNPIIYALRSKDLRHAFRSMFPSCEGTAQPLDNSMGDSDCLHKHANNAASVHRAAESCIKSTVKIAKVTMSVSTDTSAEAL

The Ki is the dissociation constant of the complex between target and ligand, obtained from inhibition or displacement. The ED50 is the dose at which the effect has come halfway, by size or by number of responders. For `CCCCCn1c(C)c(C(=O)c2ccc(F)c3ccccc23)c2ccccc21`, the Ki came out at 14 nM in test [1] and 2.2 nM in [7]. Further, the ED50 was 0.99 µmol/kg in test [2], 0.48 µmol/kg in test [3], 0.54 µmol/kg in test [4] and 0.38 µmol/kg in test [5]. The Ratio Ki in test [6] worked out at 6.

With `CCCCCn1cc(C(=O)c2ccc(Br)c3ccccc23)c2ccccc21`, the values for the Ki in test [1] and in test [7] were 1.2 nM and 1.1 nM, respectively. Also, the Ratio Ki in [6] stood at 1.

By inhibition in vivo is commonly meant the share of the control response that was lost under treatment. For `CCCn1cc(C(=O)c2cccc3cccc(Br)c23)c2ccccc21`, the Ki is more than 10000 nM in [1] and 192 nM in test [7]. In addition, the Activity in test [8] is 9%; in [9], 5%; in test [11], -2%. Besides, the Ratio Ki in test [6] is more than 52. The inhibition in vivo at 77 µmol/kg in test [10] was 76%.

Consider `Cc1c(C(=O)c2cccc3ccccc23)c2cccc3c2n1[C@H](CN1CCOCC1)CO3` [WIN-552122], for which the ED50 was 0.94 µmol/kg in [3] and 0.23 µmol/kg in test [5].

Take `CCCCCc1cc(O)c2c(c1)OC(C)(C)[C@@H]1CCC(C)=C[C@@H]21` [DRONABINOL]: the ED50 in test [5] is 3.2 µmol/kg.

Take `CCCCCn1c(C)c(C(=O)c2ccc(Br)c3ccccc23)c2ccccc21`: the values for the Ki in test [1] and in test [7] were 14 nM and 2.8 nM, respectively. The Ratio Ki in test [6] is 5.

`CCCCCn1c(C)c(C(=O)c2ccc(I)c3ccccc23)c2ccccc21`: the Ki in test [1] was found to be 14 nM; in test [7] it was 2.1 nM. Besides, the ED50 came out at 2.5 µmol/kg in [2], 2.5 µmol/kg in test [3], 2.6 µmol/kg in [4] and 1.1 µmol/kg in test [5]. Further, in test [6], the Ratio Ki was 7.

With `CCCCCn1cc(C(=O)c2ccc(F)c3ccccc23)c2ccccc21`, the Ki in test [1] came to 7.2 nM; in test [7] it was 3.2 nM. Further, the ED50 is 0.58 µmol/kg in test [2], 0.14 µmol/kg in test [3], less than 0.08 µmol/kg in [4] and less than 0.08 µmol/kg in [5]. Besides, the Ratio Ki in test [6] was 2.

As for `CCCn1cc(C(=O)c2ccc(Br)c3ccccc23)c2ccccc21`, the values for the Ki in [1] and in [7] were 161 nM and 27 nM, respectively. The Activity is reported as 75% in test [8], 26% in test [9] and -3.9% in test [11]. The Ratio Ki in [6] came out at 6. Moreover, the inhibition in vivo at 77 µmol/kg in test [10] was 71%.

As to `CCCCCn1c(C)c(C(=O)c2cccc3cccc(Cl)c23)c2ccccc21`, the results for the Ki in test [1] and in test [7] were 116 nM and 19 nM, respectively. Also, the Activity in test [8] is 100%; in test [9] it was 86%; in test [11] it was -5.5%. For the same compound, in test [6], the Ratio Ki is 6.1. Also, the inhibition in vivo at 77 µmol/kg in [10] worked out at 84%.

As for `CCCCCn1cc(C(=O)c2cccc3cccc(I)c23)c2ccccc21`, the Ki in test [1] was determined as 73 nM; in [7], 3.3 nM. Besides, the ED50 in test [2] turned out to be 3.6 µmol/kg; in test [3], 1.3 µmol/kg; in test [4] it was 6.4 µmol/kg; in test [5], 1.8 µmol/kg. Further, the Ratio Ki in [6] came to 22.

Turning to `CCCCCn1cc(C(=O)c2cccc3cccc(Br)c23)c2ccccc21`, the Ki in [1] was determined as 21 nM; in test [7], 5.4 nM. For the same compound, the ED50 in [2] was found to be 3.7 µmol/kg; in [3], 1.8 µmol/kg; in test [4], 2.4 µmol/kg; in [5], 1.4 µmol/kg. Further, the Ratio Ki in test [6] was 4.

With `CCCn1cc(C(=O)c2ccc(Cl)c3ccccc23)c2ccccc21`, the Ki in test [1] stood at 93 nM; in [7] it was 44 nM. In addition, in [6], the Ratio Ki stood at 2.

For `CCCCCn1cc(C(=O)c2ccc(I)c3ccccc23)c2ccccc21`, the values for the Ki in test [1] and in [7] were 2.5 nM and 1.3 nM, respectively. The 50% effective dose (ED50) in test [2] amounted to 0.38 µmol/kg; in test [3], 0.45 µmol/kg; in test [4], 0.19 µmol/kg; in test [5] it was 0.3 µmol/kg. For the same compound, the Ratio Ki in test [6] stood at 2.

(Values after ChEMBL document CHEMBL2203189, “Synthesis and pharmacology of 1-alkyl-3-(1-naphthoyl)indoles: steric and electronic effects of 4- and 8-halogenated naphthoyl substituents” (Bioorg Med Chem, 2012).)
